Source: ChEMBL document CHEMBL1146509, “Periconicins, two new fusicoccane diterpenes produced by an endophytic fungus Periconia sp. with antibacterial activity” (2004)
≈ marks a conversion by molar mass, not a printed value.

Experiments:
[1] = system: Bacillus subtilis; assay: Antibacterial activity against Bacillus subtilis ATCC 6633 after 24 hrs by twofold microtiter broth dilution method; assay type: functional
Procedure, shortened: (§1)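 Two-fold serial dilutions in DMSO added to standard methods (SM) broth in 96-well plates, final 0.5% DMSO; wells inoculated from overnight culture at 10^5 CFU/mL; incubated 37 °C for 24 h; MIC taken as lowest concentration with no visible growth. Strains from ATCC or Institute for Fermentation, Osaka stock collections.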

[2] = system: Staphylococcus aureus; assay: Antibacterial activity against Staphylococcus aureus ATCC 6538p after 24 hrs by twofold microtiter broth dilution method; assay type: functional; procedure, shortened: as §1
[3] = system: Staphylococcus epidermidis; assay: Antibacterial activity against Staphylococcus epidermidis ATCC 12228 after 24 hrs by twofold microtiter broth dilution method; assay type: functional; procedure, shortened: as §1
[4] = system: Micrococcus luteus; assay: Antibacterial activity against Micrococcus luteus IFO 12708 after 24 hrs by twofold microtiter broth dilution method; assay type: functional; procedure, shortened: as §1
[5] = system: Klebsiella pneumoniae; assay: Antibacterial activity against Klebsiella pneumoniae IFO 13541 after 24 hrs by twofold microtiter broth dilution method; assay type: functional; procedure, shortened: as §1
[6] = system: Proteus vulgaris; assay: Antibacterial activity against Proteus vulgaris ATCC 3851 after 24 hrs by twofold microtiter broth dilution method; assay type: functional; procedure, shortened: as §1
[7] = system: Salmonella typhimurium; assay: Antibacterial activity against Salmonella typhimurium ATCC 14028 after 24 hrs by twofold microtiter broth dilution method; assay type: functional, Salmonella enterica subsp. enterica serovar Typhimurium; procedure, shortened: as §1
[8] = system: Escherichia coli; assay: Antibacterial activity against Escherichia coli ATCC 25922 after 24 hrs by twofold microtiter broth dilution method; assay type: functional; procedure, shortened: as §1
[9] = Salmonella enterica, ATCC 14028, 24 h

CC(C)C1=C2C/C=C(/C=O)[C@@H]3C(=O)[C@@H](O)[C@@H](C)[C@H]3C[C@]2(C)CC1 [PERICONICIN A] showed an MIC ([1]; ATCC 6633, 24 h) of 3.12 mg/L (≈ 9.86 µM), an MIC [2] of 12.5 mg/L (≈ 39.5 µM) and an MIC ([3]; ATCC 12228, 24 h) of 12.5 mg/L (≈ 39.5 µM). The MIC ([4]; IFO 12708, 24 h) was 25 mg/L (≈ 79 µM), the MIC ([5]; IFO 13541, 24 h) was 3.12 mg/L (≈ 9.86 µM) and the MIC ([6]; ATCC 3851, 24 h) was 6.25 mg/L (≈ 19.8 µM). It also gave an MIC [7, 9] of 6.25 mg/L (≈ 19.8 µM) and an MIC ([8]; ATCC 25922, 24 h) of 100 mg/L (≈ 316 µM).
Work on CC(CO)C1=C2C/C=C(/C=O)[C@@H]3C(=O)[C@@H](O)[C@@H](C)[C@H]3C[C@]2(C)CC1 (some centres undefined) [PERICONICIN B] yielded an MIC ([1]; ATCC 6633, 24 h) of 25 mg/L (≈ 75.2 µM), an MIC [2] of 50 mg/L (≈ 150 µM) and an MIC ([3]; ATCC 12228, 24 h) of 100 mg/L (≈ 301 µM). For the same compound, the MIC ([4]; IFO 12708, 24 h) was over 100 mg/L, the MIC ([5]; IFO 13541, 24 h) was 25 mg/L (≈ 75.2 µM) and the MIC ([6]; ATCC 3851, 24 h) was 50 mg/L (≈ 150 µM). It also gave an MIC [7, 9] of 50 mg/L (≈ 150 µM) and an MIC ([8]; ATCC 25922, 24 h) of over 100 mg/L.
GENTAMICIN was tested, and the MIC [1] was 3.12 mg/L, the MIC [2] was 3.12 mg/L and the MIC [3] was 3.12 mg/L. For the same compound, the MIC [4] was 6.25 mg/L, the MIC [5] was 12.5 mg/L and the MIC [6] was 6.25 mg/L. The MIC ([7]; Salmonella enterica subsp. enterica serovar Typhimurium) was 3.12 mg/L and the MIC [8] was 1.56 mg/L.
